The subject of test [1] is Human gammaherpesvirus 8. The test is described as follows: Cytotoxicity against Kaposi's sarcoma-associated herpesvirus infected BC3 cells after 120 hrs by MTT assay. It counts as functional, organism-based. The settings on record: Human gammaherpesvirus 8, BC-3, 120 h. A digest of the protocol: (§1)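 KSHV-positive PEL lines (BC2, BC3) and herpesvirus-negative B-lymphoma DG75 exposed to varying nucleoside concentrations for 120 h, then cell viability assay; OD 560 nm, untreated cells of each line set as 100%. Six replicate wells per experiment; IC50 as mean ± SD of three separate experiments.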
On the technique in general: Formazan colour is commonly taken as a measure of viable cells.

For test [2], the system named is Human gammaherpesvirus 8. The test is described as follows: Cytotoxicity against Kaposi's sarcoma-associated herpesvirus infected BC2 cells after 120 hrs by MTT assay. The settings on record: Human gammaherpesvirus 8, BC-2, 120 h. It counts as functional, organism-based. A digest of the protocol:
as §1

Test [3] is described as follows: Cytotoxicity against DG75 cells after 120 hrs by MTT assay. The settings on record: Homo sapiens, DG-75, 120 h. Type of test: cell-based. A digest of the protocol: as §1
The test system of another test is BC-3. In words: Inhibition of RNA synthesis in KSHV infected BC3 cells assessed as [3H]guanosine incorporation after 1 hr. Type of test: functional, Homo sapiens. A digest of the protocol:
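BC3 cells (2.5 × 10⁵ cells/mL) cultured 24 h, then compound added for 1 h; before harvest, 30 min pulse label with [³H]thymidine for DNA or tritiated ribonucleoside for RNA (guanosine in text, uridine in legend); synthesis measured as radiolabel incorporation.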

The subject of test [4] is Human gammaherpesvirus 8. The test is described as follows: Cytotoxicity against Kaposi's sarcoma-associated herpesvirus infected BC3 cells in presence of 50 uM adenosine after 72 hrs. Type of test: functional, organism-based. Conditions: BC-3. A digest of the protocol:
(§2)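 BC3 cells seeded at 10⁴ cells/mL, given graded compound concentrations plus one common nucleoside (final 50 µM) added simultaneously, in triplicate; 3 days (72 h) at 37 °C, humidified 5% CO₂; growth inhibition read by MTT assay.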

The subject of test [5] is Human gammaherpesvirus 8. In words: Cytotoxicity against Kaposi's sarcoma-associated herpesvirus infected BC3 cells in presence of 50 uM thymidine after 72 hrs. It counts as functional, organism-based. The settings on record: BC-3. A digest of the protocol:
as §2

Calls of active or inactive are those of the source. The rule behind the calls is not given here.

What is called IC50 is the concentration at which inhibition is half-maximal. The low end stands for greater potency in that assay, the high end for weaker potency in that assay. In general, Inhibition refers to how much of the control response was suppressed.

In the case of `N#C[C@H]1[C@H](O)[C@@H](CO)O[C@H]1n1cnc2c(N)nc(N)nc21`, the 50% inhibitory concentration (IC50) was 0.47 µM in the test on Human gammaherpesvirus 8 [1], 1.56 µM in the test on Human gammaherpesvirus 8 [2] and greater than 15 µM in test [3].

As to `N#C[C@@H]1[C@H](O)[C@@H](CO)O[C@H]1n1cnc2c(=O)[nH]c(N)nc21`, the 50% inhibitory concentration (IC50) with Human gammaherpesvirus 8 [1] is 1.73 µM; with Human gammaherpesvirus 8 [2] it was 2.61 µM; in test [3], greater than 15 µM.

On to `Nc1nc2c(ncn2COCCO)c(=O)[nH]1` [ACYCLOVIR], for which the IC50 (in the test on Human gammaherpesvirus 8 [1]; with Human gammaherpesvirus 8 [2]; in test [3]) was greater than 100 µM in each case.

On to `N#C[C@H]1[C@H](O)[C@@H](CO)O[C@H]1n1cnc2c(O)nc(N)nc21`, for which the Inhibition in the test on BC-3 is given as 80%. For the same molecule, the half-maximal inhibitory concentration (IC50) in the test on Human gammaherpesvirus 8 [1] was 1.14 µM; with Human gammaherpesvirus 8 [2] it was 7.61 µM; in test [3] it was greater than 15 µM. Moreover, the result with Human gammaherpesvirus 8 [4] and in the test with Human gammaherpesvirus 8 [5] was inactive.

As for `N#C[C@H]1[C@H](O)[C@@H](CO)O[C@H]1n1ccc(N)nc1=O` [TAS-109], the half-maximal inhibitory concentration (IC50) in the test on Human gammaherpesvirus 8 [1] stood at 0.23 µM; with Human gammaherpesvirus 8 [2], 0.13 µM; in test [3], 0.21 µM.

As to `Nc1nc2c(ncn2COC(CO)CO)c(=O)[nH]1` [GANCICLOVIR], the half-maximal inhibitory concentration (IC50) in the test with Human gammaherpesvirus 8 [1] is 70 µM; with Human gammaherpesvirus 8 [2], 81 µM; in test [3] it was greater than 100 µM.

Take `COc1nc(N)nc2c1ncn2[C@@H]1O[C@H](CO)[C@@H](O)[C@@H]1C#N`: the concentration for half-maximal inhibition (IC50) in the test on Human gammaherpesvirus 8 [1] is 0.79 µM; with Human gammaherpesvirus 8 [2] it was 1.51 µM; in test [3], greater than 15 µM.

For the molecule `N#C[C@H]1[C@H](O)[C@@H](CO)O[C@H]1n1cnc2c(Cl)nc(N)nc21`, the results for the IC50 (in the test with Human gammaherpesvirus 8 [1]; with Human gammaherpesvirus 8 [2]; in test [3]) were 1.48 µM, 1.73 µM and greater than 15 µM, respectively.

For the molecule `O=c1[nH]c(=O)n([C@H]2C[C@H](O)[C@@H](CO)O2)cc1/C=C/Br` [BRIVUDINE], the concentration for half-maximal inhibition (IC50) (in the test with Human gammaherpesvirus 8 [1]; in the test with Human gammaherpesvirus 8 [2]; in test [3]) was greater than 15 µM in each case.

Regarding `N#C[C@H]1[C@H](O)[C@@H](CO)O[C@H]1n1cnc2cnc(N)nc21`, the IC50 (with Human gammaherpesvirus 8 [1]; in the test with Human gammaherpesvirus 8 [2]; in test [3]) was greater than 15 µM each time.

Consider `N#C[C@H]1[C@H](O)[C@@H](CO)O[C@H]1n1cnc2c(N)ncnc21`, for which the half-maximal inhibitory concentration (IC50) (with Human gammaherpesvirus 8 [1]; in the test on Human gammaherpesvirus 8 [2]; in test [3]) was greater than 15 µM throughout.

The values are drawn from ChEMBL document CHEMBL1147135, “9-(2-C-Cyano-2-deoxy-beta-D-arabino-pentofuranosyl)guanine, a potential antitumor agent against B-lymphoma infected with Kaposi's sarcoma-associated herpesvirus” (J Med Chem, 2007).
